Reference: ChEMBL document CHEMBL5724801, “EUbOPEN Chemogenomics Library - Multiplex” (2024)
“And” between values parts separate entries of the source, which are not always exact repeats. Equal entries are not always repeated.

Tested on: U2OS
Assay: Multiplex assay against U2OS
Format: toxicity, cell-based
Details: human
Outline: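 Cells stained live at seeding with Hoechst33342, BioTracker Green Microtubule Cytoskeleton Dye, MitoTracker Red and Annexin V Alexa Fluor 680 were imaged on a CQ1 microscope at 37°C and 5% CO2 after compound addition. Their classification by CellPathfinder machine-learning gating ran from Hoechst high-intensity objects versus normal cells, to healthy, pyknosed or fragmented nuclei among normal cells, to mitotic or apoptotic among pyknosed cells. Tubulin, mitochondrial-mass and membrane-permeability phenotypes are per cents of healthy-nucleus cells.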

[1] = 12 h, 1 µM, compound concentration 1 uM
[2] = 12 h, 10 µM, compound concentration 10 uM
[3] = 24 h, 1 µM, compound concentration 1 uM
[4] = 24 h, 10 µM, compound concentration 10 uM
[5] = 48 h, 1 µM, compound concentration 1 uM
[6] = 48 h, 10 µM, compound concentration 10 uM

SMILES: CCOC(=O)c1c(/C(C#N)=C\N)c2ccc(Cl)c(Cl)c2n1C
- Population Apoptotic (%) [1]: 47.83% and 43.48%
- Population Fragmented Nuclei (%) [1]: 0.85% and 4.7%
- Population Healthy Nuclei (%) [1]: 89.38% and 79.87%
- Population Hoechst High Intensity Objects (%) [1]: 0%
- Population Membrane Permeable-Phenotype (%) [1]: 1.19% and 0.84%
- Population Mitochondria Different-Phenotype (%) [1]: 0% and 5.88%
- Population Mitotic Cells (%) [1]: 52.17% and 56.52%
- Population Normal (%) [1]: 100%
- Population Pyknosed Nuclei (%) [1]: 9.77% and 15.44%
- Population Tubulin-Different-Phenotype (%) [1]: 0.95% and 0.84%
- Population Apoptotic (%) [2]: 43.9% and 26.67%
- Population Healthy Nuclei (%) [2]: 86.92% and 80.49%
- Population Hoechst High Intensity Objects (%) [2]: 0%
- Population Membrane Permeable-Phenotype (%) [2]: 0% and 3.64%
- Population Mitochondria Different-Phenotype (%) [2]: 0% and 2.42%
- Population Mitotic Cells (%) [2]: 56.1% and 73.33%
- Population Normal (%) [2]: 100%
- Population Pyknosed Nuclei (%) [2]: 11.17% and 7.32%
- Population Tubulin-Different-Phenotype (%) [2]: 0.31% and 0%
- Total Cell Count [2]: 367 and 205
- Population Apoptotic (%) [3]: 38.46% and 52.38%
- Population Fragmented Nuclei (%) [3]: 0.82% and 3.3%
- Population Healthy Nuclei (%) [3]: 90.7% and 85.16%
- Population Hoechst High Intensity Objects (%) [3]: 0%
- Population Membrane Permeable-Phenotype (%) [3]: 0.9% and 3.87%
- Population Mitochondria Different-Phenotype (%) [3]: 0% and 2.58%
- Population Mitotic Cells (%) [3]: 61.54% and 47.62%
- Population Normal (%) [3]: 100%
- Population Pyknosed Nuclei (%) [3]: 8.48% and 11.54%
- Population Tubulin-Different-Phenotype (%) [3]: 1.62% and 1.29%
- Population Apoptotic (%) [4]: 49.09% and 33.33%
- Population Fragmented Nuclei (%) [4]: 1.8% and 9.69%
- Population Healthy Nuclei (%) [4]: 87.17% and 84.5%
- Population Hoechst High Intensity Objects (%) [4]: 0%
- Population Membrane Permeable-Phenotype (%) [4]: 0.46% and 1.38%
- Population Mitochondria Different-Phenotype (%) [4]: 0% and 1.38%
- Population Mitotic Cells (%) [4]: 50.91% and 66.67%
- Population Normal (%) [4]: 100%
- Population Pyknosed Nuclei (%) [4]: 11.02% and 5.81%
- Population Tubulin-Different-Phenotype (%) [4]: 0.92% and 0.46%
- Total Cell Count [4]: 499 and 258
- Population Apoptotic (%) [5]: 46.46% and 70.83%
- Population Fragmented Nuclei (%) [5]: 2.55% and 2.93%
- Population Healthy Nuclei (%) [5]: 88.73% and 89.25%
- Population Hoechst High Intensity Objects (%) [5]: 0%
- Population Membrane Permeable-Phenotype (%) [5]: 0.6% and 3.28%
- Population Mitochondria Different-Phenotype (%) [5]: 0% and 2.55%
- Population Mitotic Cells (%) [5]: 53.54% and 29.17%
- Population Normal (%) [5]: 100%
- Population Pyknosed Nuclei (%) [5]: 8.71% and 7.82%
- Population Tubulin-Different-Phenotype (%) [5]: 0.4% and 1.82%
- Population Apoptotic (%) [6]: 37.84% and 47.83%
- Population Fragmented Nuclei (%) [6]: 3.52% and 4.86%
- Population Healthy Nuclei (%) [6]: 85.01% and 83.38%
- Population Hoechst High Intensity Objects (%) [6]: 0%
- Population Membrane Permeable-Phenotype (%) [6]: 1.09% and 0.92%
- Population Mitochondria Different-Phenotype (%) [6]: 0% and 1.84%
- Population Mitotic Cells (%) [6]: 62.16% and 52.17%
- Population Normal (%) [6]: 100%
- Population Pyknosed Nuclei (%) [6]: 11.48% and 11.76%
- Population Tubulin-Different-Phenotype (%) [6]: 1.09% and 0%
- Total Cell Count [6]: 967 and 391

SMILES: CCn1c(-c2nonc2N)nc2c(C#CC(C)(C)O)ncc(OCC3CCCNC3)c21 (stereo not given)
- Population Apoptotic (%) [1]: 30.23% and 52.17%
- Population Fragmented Nuclei (%) [1]: 3.38% and 1.86%
- Population Healthy Nuclei (%) [1]: 85.45% and 83.85%
- Population Hoechst High Intensity Objects (%) [1]: 0%
- Population Membrane Permeable-Phenotype (%) [1]: 1.22% and 1.48%
- Population Mitochondria Different-Phenotype (%) [1]: 0% and 5.93%
- Population Mitotic Cells (%) [1]: 69.77% and 47.83%
- Population Normal (%) [1]: 100%
- Population Pyknosed Nuclei (%) [1]: 11.17% and 14.29%
- Population Tubulin-Different-Phenotype (%) [1]: 0.91% and 0.74%
- Total Cell Count [1]: 385 and 161
- Population Apoptotic (%) [2]: 37.04% and 27.91%
- Population Fragmented Nuclei (%) [2]: 2.62% and 8.28%
- Population Healthy Nuclei (%) [2]: 83.2% and 64.33%
- Population Hoechst High Intensity Objects (%) [2]: 0%
- Population Membrane Permeable-Phenotype (%) [2]: 0.95% and 4.95%
- Population Mitotic Cells (%) [2]: 62.96% and 72.09%
- Population Normal (%) [2]: 100%
- Population Pyknosed Nuclei (%) [2]: 14.17% and 27.39%
- Population Tubulin-Different-Phenotype (%) [2]: 2.52% and 4.95%
- Total Cell Count [2]: 381 and 157
- Population Apoptotic (%) [3]: 38.6% and 42.86%
- Population Fragmented Nuclei (%) [3]: 2.16% and 1.54%
- Population Healthy Nuclei (%) [3]: 86.64% and 84.1%
- Population Hoechst High Intensity Objects (%) [3]: 0.2% and 0.51%
- Population Membrane Permeable-Phenotype (%) [3]: 0.68% and 5.49%
- Population Mitochondria Different-Phenotype (%) [3]: 0.23% and 1.83%
- Population Mitotic Cells (%) [3]: 61.4% and 57.14%
- Population Normal (%) [3]: 99.8% and 99.49%
- Population Pyknosed Nuclei (%) [3]: 11.2% and 14.36%
- Population Tubulin-Different-Phenotype (%) [3]: 1.36% and 0%
- Total Cell Count [3]: 510 and 196
- Population Apoptotic (%) [4]: 44.32% and 50%
- Population Fragmented Nuclei (%) [4]: 2.7% and 7.78%
- Population Healthy Nuclei (%) [4]: 77.53% and 56.67%
- Population Hoechst High Intensity Objects (%) [4]: 0%
- Population Membrane Permeable-Phenotype (%) [4]: 0.29% and 0.98%
- Population Mitotic Cells (%) [4]: 55.68% and 50%
- Population Normal (%) [4]: 100%
- Population Pyknosed Nuclei (%) [4]: 19.78% and 35.56%
- Population Tubulin-Different-Phenotype (%) [4]: 3.48% and 3.92%
- Total Cell Count [4]: 445 and 180
- Population Apoptotic (%) [5]: 50% and 45.16%
- Population Fragmented Nuclei (%) [5]: 2.09% and 2.15%
- Population Healthy Nuclei (%) [5]: 90.19% and 88.34%
- Population Hoechst High Intensity Objects (%) [5]: 0%
- Population Membrane Permeable-Phenotype (%) [5]: 1.22% and 1.39%
- Population Mitochondria Different-Phenotype (%) [5]: 0% and 4.51%
- Population Mitotic Cells (%) [5]: 50% and 54.84%
- Population Normal (%) [5]: 100%
- Population Pyknosed Nuclei (%) [5]: 7.72% and 9.51%
- Population Tubulin-Different-Phenotype (%) [5]: 0.49% and 1.04%
- Total Cell Count [5]: 907 and 326
- Population Apoptotic (%) [6]: 65.03% and 83.08%
- Population Fragmented Nuclei (%) [6]: 6.86% and 8.16%
- Population Healthy Nuclei (%) [6]: 71.34% and 58.67%
- Population Hoechst High Intensity Objects (%) [6]: 0%
- Population Membrane Permeable-Phenotype (%) [6]: 1.71% and 7.83%
- Population Mitochondria Different-Phenotype (%) [6]: 0.64% and 7.83%
- Population Mitotic Cells (%) [6]: 34.97% and 16.92%
- Population Normal (%) [6]: 100%
- Population Pyknosed Nuclei (%) [6]: 21.8% and 33.16%
- Population Tubulin-Different-Phenotype (%) [6]: 2.56% and 7.83%
